# Activity calls are given as the source filed them.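 Rule for the calls: active = inhibition above 20% at 50 µM; inactive = the rest.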
# Target: Kelch-like ECH-associated protein 1 (Homo sapiens) (UniProt Q14145)
# Assay: Keap1 Kelch binding to Nrf2 peptide inhibition, confirmation, orthogonal assay for Keap1-Nrf2 interaction inhibitor project, biophysical, competitive SPR, dry powder (AID 651876)
# Details: stronger effect = higher value
# Method in brief: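 Material: Keap1 Kelch domain, biochemical; amount: 40 nM Kelch domain; probe or stimulus: biotinylated 16mer Nrf2 peptide captured on streptavidin CM5 surface; compound: two single doses per compound, 5 µM and 50 µM; timing: Kelch–compound preincubation at room temperature, SPR injection at 25 °C; technique: Double-referenced SPR association slopes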
# Kelch-like ECH-associated protein 1 (Homo sapiens), sequence (Q14145 whole entry, looked up): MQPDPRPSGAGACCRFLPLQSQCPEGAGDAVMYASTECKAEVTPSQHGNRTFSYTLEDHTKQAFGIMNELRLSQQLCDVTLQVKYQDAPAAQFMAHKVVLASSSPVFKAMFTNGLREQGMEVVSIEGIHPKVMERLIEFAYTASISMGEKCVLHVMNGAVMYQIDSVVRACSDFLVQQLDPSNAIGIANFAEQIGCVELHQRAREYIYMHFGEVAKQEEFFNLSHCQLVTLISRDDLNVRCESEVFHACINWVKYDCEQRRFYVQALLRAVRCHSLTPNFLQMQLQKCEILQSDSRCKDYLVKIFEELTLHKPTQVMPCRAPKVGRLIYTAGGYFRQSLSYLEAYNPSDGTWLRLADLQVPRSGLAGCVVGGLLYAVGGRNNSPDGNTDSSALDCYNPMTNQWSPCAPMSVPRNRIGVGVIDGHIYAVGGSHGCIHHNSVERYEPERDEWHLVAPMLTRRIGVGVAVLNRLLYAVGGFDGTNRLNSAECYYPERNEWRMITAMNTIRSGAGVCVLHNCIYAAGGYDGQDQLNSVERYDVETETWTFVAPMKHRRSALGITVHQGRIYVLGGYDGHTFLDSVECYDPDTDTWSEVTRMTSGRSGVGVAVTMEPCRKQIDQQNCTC
SMILES,inhibition (at 50 µM),"inhibition (inhibition, at 5 µM) [%]"
O=C(NC[C@@H]1c2ccccc2CCN1C(=O)[C@@H]1CCCC[C@@H]1C(=O)O)c1ccccc1,-3.5% (inactive),1.5
O=C(NCCO)c1ccccc1C(=O)NC[C@@H]1c2ccccc2CCN1C(=O)C1CCCCC1C(=O)O (some centres undefined),32.1%,7.5
